# Measurements: ChEMBL document CHEMBL4715736, “Identification of anticancer agents based on the thieno[2,3-b]pyridine and 1H-pyrazole molecular scaffolds” (2016)
# Tests used:
# Assay type in all cases: functional
# [1] = system: SF-268; assay: Growth inhibition of human SF-268 cells assessed as cell growth at 100 uM incubated for 48 hrs by sulforhodamine B assay relative to control; details: read-out: Activity
# [2] = system: DU-145; assay: Growth inhibition of human DU-145 cells incubated for 48 hrs by sulforhodamine B assay
# In short: (§1)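 NCI Developmental Therapeutics Program NCI60 panel. Compounds that were active in the 10 µM one-dose screen went on to dose–response testing. Growth at each concentration is expressed relative to untreated control (100%). GI50 (concentration giving 50% of maximal inhibition of proliferation) and TGI (concentration giving total growth inhibition) were derived from the curves.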
# [3] = system: Hs-578T; assay: Growth inhibition of human Hs-578T cells assessed as cell growth at 0.1 uM incubated for 48 hrs by sulforhodamine B assay relative to control; details: read-out: Activity
# [4] = system: RXF 393; assay: Growth inhibition of human RXF 393 cells assessed as cell growth at 1 uM incubated for 48 hrs by sulforhodamine B assay relative to control; details: read-out: Activity
# [5] = system: UACC-62; assay: Growth inhibition of human UACC-62 cells incubated for 48 hrs by sulforhodamine B assay
# In short: (§2)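 NCI DTP 60-line human tumour panel. Dose-response curves were run only for ligands active in the initial 10 µM screen. GI50 (concentration giving 50% of maximal inhibition of proliferation) and TGI (concentration giving total growth inhibition) were derived from these curves.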
# [6] = system: COLO 205; assay: Growth inhibition of human COLO 205 cells incubated for 48 hrs by sulforhodamine B assay; in short: as §1
# [7] = system: NCI-H23; assay: Growth inhibition of human NCI-H23 cells incubated for 48 hrs by sulforhodamine B assay
# In short: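 NCI60 panel at the NCI Developmental Therapeutics Program. Only compounds active in the 10 µM screen went to dose-response testing. GI50, the concentration giving 50% of maximal inhibition of proliferation, and TGI, the concentration giving total growth inhibition, were derived from the dose-response curves.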
# [8] = system: UO-31; assay: Growth inhibition of human UO-31 cells assessed as cell growth at 100 uM incubated for 48 hrs by sulforhodamine B assay relative to control; details: read-out: Activity
# [9] = system: UO-31; assay: Growth inhibition of human UO-31 cells assessed as cell growth at 0.1 uM incubated for 48 hrs by sulforhodamine B assay relative to control; details: read-out: Activity
# [10] = system: A549; assay: Growth inhibition of human A549/ATCC cells assessed as cell growth at 1 uM incubated for 48 hrs by sulforhodamine B assay relative to control; details: read-out: Activity; in short: as §1
# [11] = system: M14; assay: Growth inhibition of human M14 cells assessed as cell growth at 100 uM incubated for 48 hrs by sulforhodamine B assay relative to control; details: read-out: Activity
# [12] = system: OVCAR-3; assay: Growth inhibition of human OVCAR-3 cells assessed as cell growth at 100 uM incubated for 48 hrs by sulforhodamine B assay relative to control; details: read-out: Activity
# [13] = system: OVCAR-8; assay: Growth inhibition of human OVCAR-8 cells assessed as cell growth at 0.1 uM incubated for 48 hrs by sulforhodamine B assay relative to control; details: read-out: Activity
# [14] = system: MOLT-4; assay: Growth inhibition of human MOLT-4 cells assessed as cell growth at 100 uM incubated for 48 hrs by sulforhodamine B assay relative to control; details: read-out: Activity
# [15] = system: NCI-H226; assay: Growth inhibition of human NCI-H226 cells assessed as cell growth at 0.1 uM incubated for 48 hrs by sulforhodamine B assay relative to control; details: read-out: Activity
# [16] = system: BT-549; assay: Growth inhibition of human BT-549 cells incubated for 48 hrs by sulforhodamine B assay; in short: as §1
# [17] = system: OVCAR-8; assay: Growth inhibition of human OVCAR-8 cells assessed as cell growth at 1 uM incubated for 48 hrs by sulforhodamine B assay relative to control; details: read-out: Activity
# [18] = system: Malme-3M; assay: Growth inhibition of human Malme-3M cells assessed as cell growth at 0.1 uM incubated for 48 hrs by sulforhodamine B assay relative to control; details: read-out: Activity
# [19] = system: PC-3; assay: Growth inhibition of human PC-3 cells incubated for 48 hrs by sulforhodamine B assay; in short: as §2
# [20] = system: NCI-H460; assay: Growth inhibition of human NCI-H460 cells assessed as cell growth at 0.01 uM incubated for 48 hrs by sulforhodamine B assay relative to control; details: read-out: Activity
# [21] = system: NCI-H522; assay: Growth inhibition of human NCI-H522 cells assessed as cell growth at 100 uM incubated for 48 hrs by sulforhodamine B assay relative to control; details: read-out: Activity
# [22] = system: Hs-578T; assay: Growth inhibition of human Hs-578T cells assessed as cell growth at 1 uM incubated for 48 hrs by sulforhodamine B assay relative to control; details: read-out: Activity
# [23] = system: TK-10; assay: Growth inhibition of human TK-10 cells incubated for 48 hrs by sulforhodamine B assay; in short: as §2
# [24] = system: ACHN; assay: Growth inhibition of human ACHN cells assessed as cell growth at 0.01 uM incubated for 48 hrs by sulforhodamine B assay relative to control; details: read-out: Activity
# [25] = system: NCI-H226; assay: Growth inhibition of human NCI-H226 cells assessed as cell growth at 100 uM incubated for 48 hrs by sulforhodamine B assay relative to control; details: read-out: Activity
# [26] = system: RXF 393; assay: Growth inhibition of human RXF 393 cells assessed as cell growth at 0.1 uM incubated for 48 hrs by sulforhodamine B assay relative to control; details: read-out: Activity
# [27] = system: LOX IMVI; assay: Growth inhibition of human LOX IMVI cells assessed as cell growth at 1 uM incubated for 48 hrs by sulforhodamine B assay relative to control; details: read-out: Activity
# [28] = system: OVCAR-5; assay: Growth inhibition of human OVCAR-5 cells assessed as cell growth at 1 uM incubated for 48 hrs by sulforhodamine B assay relative to control; details: read-out: Activity
# [29] = system: MDA-MB-468; assay: Growth inhibition of human MDA-MB-468 cells assessed as cell growth at 100 uM incubated for 48 hrs by sulforhodamine B assay relative to control; details: read-out: Activity
# [30] = system: SK-MEL-2; assay: Growth inhibition of human SK-MEL-2 cells assessed as cell growth at 1 uM incubated for 48 hrs by sulforhodamine B assay relative to control; details: read-out: Activity
# [31] = system: OVCAR-5; assay: Growth inhibition of human OVCAR-5 cells incubated for 48 hrs by sulforhodamine B assay; in short: as §2
# [32] = system: T47D; assay: Growth inhibition of human T47D cells assessed as cell growth at 100 uM incubated for 48 hrs by sulforhodamine B assay relative to control; details: read-out: Activity
# [33] = system: UO-31; assay: Growth inhibition of human UO-31 cells incubated for 48 hrs by sulforhodamine B assay; in short: as §2
# [34] = system: K562; assay: Growth inhibition of human K562 cells assessed as cell growth at 0.01 uM incubated for 48 hrs by sulforhodamine B assay relative to control; details: read-out: Activity
# [35] = system: OVCAR-3; assay: Growth inhibition of human OVCAR-3 cells assessed as cell growth at 0.1 uM incubated for 48 hrs by sulforhodamine B assay relative to control; details: read-out: Activity
# [36] = read-out: LC50 (the source's name)
structure (smiles),measurement,setting,value
Cc1cc(C)c(NC(=O)c2sc3nc4c(cc3c2N)CN(Cc2ccccc2)CC4)c(C)c1,growth at 100 µM,[1],-10%
same,GI50,[2],2620 nM
same,TGI,[2],7.65 µM
same,CC50,[2]; [36],> 100 µM
same,growth at 0.1 µM,[3],91%
same,growth at 1 µM,[4],78%
same,GI50,[5],3.9 µM
same,LC50,[5],> 100 µM
same,TGI,[5],42.4 µM
same,GI50,[6],2980 nM
same,LC50 (concentration killing 50% of cells),[6],68.8 µM
same,TGI,[6],10.1 µM
same,GI50,[7],4.51 µM
same,LC50 (50% lethal concentration),[7],> 100 µM
same,TGI,[7],> 100 µM
same,growth at 100 µM,[8],-1%
same,growth at 0.1 µM,[9],88%
same,growth at 1 µM,[10],90%
same,growth at 100 µM,[11],-18%
same,growth at 100 µM,[12],-47%
same,growth at 0.1 µM,[13],97%
same,growth at 100 µM,[14],10%
same,growth at 0.1 µM,[15],93%
same,GI50,[16],4.05 µM
same,TGI,[16],57.6 µM
same,CC50,[16]; [36],> 100 µM
same,growth at 1 µM,[17],91%
same,growth at 0.1 µM,[18],102%
same,GI50,[19],3.13 µM
same,TGI,[19],> 100 µM
same,CC50,[19]; [36],> 100 µM
same,growth at 0.01 µM,[20],99%
same,growth at 100 µM,[21],-29%
same,growth at 1 µM,[22],76%
same,GI50,[23],5.06 µM
same,TGI,[23],> 100 µM
same,CC50,[23]; [36],> 100 µM
same,growth at 0.01 µM,[24],97%
same,growth at 100 µM,[25],20%
same,growth at 0.1 µM,[26],89%
same,growth at 1 µM,[27],99%
same,growth at 1 µM,[28],97%
same,growth at 100 µM,[29],-1%
same,growth at 1 µM,[30],96%
same,GI50,[31],12.5 µM
same,TGI,[31],> 100 µM
same,CC50,[31]; [36],> 100 µM
same,growth at 100 µM,[32],1%
same,GI50,[33],4.78 µM
same,TGI,[33],93.9 µM
same,CC50,[33]; [36],> 100 µM
same,growth at 0.01 µM,[34],108%
same,growth at 0.1 µM,[35],105%
